Laboratory results published in PubChem BioAssay AID1424 (The Scripps Research Institute Molecular Screening Center, 2008).
About 390 (0.18%) of roughly 220,000 compounds were called active. The sample holds actives, similar compounds and a random draw of the others, so the mix is not that of the screen. Values without a mark were called inactive.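 How the source made its calls: active means activation above its plate's cutoff, the mean activation of test wells on that plate plus 3 SD (cut at about 19% in these data); inactive means the rest.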

test system: transient receptor potential cation channel N1 (TRPN1/NompC), Danio rerio; assay: zebrafish TRPN1 channel agonists, primary screen, cell-based, HEK293, calcium fluorescence (AID 1424); conditions: HEK293 zebrafish TRPN1-YFP, Fluo-8 calcium fluorescence; at 3 µM; hits give high values; 100% = response to 87 µM carbachol;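 further: 0% = DMSO alone and 100% = 87 µM carbachol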
How it was run: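 Assay system: Zebrafish TRPN1-YFP in HEK293 cells | Incubation: Dye loading 1 h at 37 °C, then 30 min room temperature | Measured by: Kinetic Fluo-8 fluorescence, ex 470-495, em 515-575 nm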

| SMILES | activation |
| --- | --- |
| O=C(N1CCCCC1)N1CCN(C(=O)N2CCCCC2)CC1 | 1.43% |
| NS(=O)(=O)c1ccc(NC(=O)COC(=O)c2cc3ccccc3oc2=O)cc1 | 0.38% |
| COc1cc(OC)cc(C(=O)N[C@H](C(=O)Nc2nc3ccccc3[nH]2)C(C)C)c1 | -2.24% |
| COc1ccc(C(=O)NC(=S)NNC(=O)c2c(-c3ccccc3)noc2C)cc1 | 44% (active) |
| Cc1occc1C(=O)Nc1nnc(-c2ccncc2)s1 | 0.89% |
| CN(C)CCOCCOc1ccc(Cl)c2ccccc12 | 1.52% |
| C/C(=N\NC(=O)CC(C)C)c1c(C(F)(F)F)[nH]n(-c2nc3ccccc3s2)c1=O | -0.3% |
| CCN1/C(=C/c2ccc3ccc(C)cc3[n+]2CC)Sc2ccccc21 | 30.7% (active) |
| COc1ccc(S(=O)(=O)NC(C)C)cc1C(=O)NC1CCCCC1 | -0.93% |
| COc1ccc(OCCCn2cccc2/C=C2/C(=N)N3OC(C)=CC3=NC2=O)cc1 | 1.04% |
| CC(C)OC(=O)CN1CCN(c2ccc(Cl)cc2)CC1 | 4.98% |
| Cc1ccc(O)c(NC(=S)NC(=O)COc2ccc(Br)cc2)c1 | 30.4% (active) |
| COc1cc(OC)c(C(=O)NC2CC(C)(C)NC(C)(C)C2)cc1OC | 2.05% |
| CN=C1C=C/C(=N/N=c2\ccn(O)cc2C)C=C1C | -3.14% |
| NS(=O)(=O)c1ccc(NC(=O)COC(=O)c2ccc(Cl)nc2)cc1 | 1.46% |
| COc1cc(C(=O)OC(C)C(=O)NCC2CCCCC2)cc(NC(=O)c2ccco2)c1OC (stereo not drawn) | -0.78% |
| COc1ccccc1CSc1ncc(-c2ccc([N+](=O)[O-])cc2)[nH]1 | -2.17% |
| Cc1ccc(N2C(=O)S/C(=C/c3cn(C)c4ccccc34)C2=O)cc1 | 1.3% |
| COCc1c(N)c(C)nc(Cl)c1C#N | -0.99% |
| Nc1c(C(=O)c2cccs2)sc2nsc(SCCN3CCCCC3)c12 | 33.7% (active) |
| Cc1cc(C)n(C(=O)CCNC(=O)c2ccccc2Cl)n1 | 0.31% |

| SMILES | activation |
| --- | --- |
| CCC(C(=O)Nc1ccc(C(C)C)cc1)c1ccccc1 (stereo not drawn) | 29% (active) |
| O=C(NC(=O)N1CCSCC1)c1c(Cl)cccc1Cl | 2.1% |
| CCOC(=O)COc1nc(C)cc(C(F)(F)F)c1C#N | -0.81% |
| COC(=O)c1ccccc1NC(=O)c1ccccc1NS(C)(=O)=O | -1.95% |
| CCC(C(=O)Nc1ccc2c(c1)OCCO2)c1ccccc1 (stereo not drawn) | -0.31% |
| CCOc1ccccc1N1CN(Cc2ccccc2)CNC1=S | -0.98% |
| CCn1c(CSc2ncccn2)nnc1SCC(=O)N1c2ccccc2CC1C (stereo not drawn) | -0.46% |
| C=CCNC(=O)c1ccccc1NC(=O)c1ccc(Cl)c(S(=O)(=O)Nc2cccc(C)c2C)c1 | 1.27% |
| Cc1ccc(S(=O)(=O)N2CCOCC2)cc1NC(=O)CSc1nnc(N)s1 | 0.64% |
| CN1CCN(NC(=O)c2ccc(S(=O)(=O)N3CCCCCC3)cc2)CC1 | 1.34% |
| CC1Cc2ccccc2N1CC(=O)Nc1ccc(S(N)(=O)=O)cc1 (stereo not drawn) | 1.19% |
| N#C/C(=C/c1ccc(-c2ccccc2[N+](=O)[O-])o1)C(=O)NCCN1CCCCC1 | -2.16% |
| Cc1ccc(C2C(C#N)C(C#N)N3CCCN23)cc1 (stereo not drawn) | -0.02% |
| Cc1cc(C)cc(OCC(=O)O/N=C(\N)Cc2ccc([N+](=O)[O-])cc2)c1 | -1.73% |
| CC(C)(C)c1cc(NC(=O)NN2CCOCC2)nn1-c1c(Cl)cc(Cl)cc1Cl | 0.61% |
| NC(=O)c1ccc(NC(=O)COC(=O)c2c3c(nc4ccccc24)/C(=C\c2ccc4c(c2)OCO4)CCC3)cc1 | 41.6% (active) |
| Cc1ccc2cc(CN(c3ccc(C)c(C)c3)S(C)(=O)=O)c(=O)[nH]c2c1 | 1.62% |
| CC(=O)Nc1ccc(S(=O)(=O)Nc2ccc(-c3ccc4nnc(C)n4n3)cc2)cc1 | 0.58% |
| CCOc1cc(/C=C(\C#N)c2nc(-c3cccs3)c(NC(C)=O)s2)ccc1O | 26.9% (active) |
| CCOc1ccc(-n2c(O)c(/C=N/c3ccnn3Cc3ccncc3)c3ccccc3c2=O)cc1 | 0.39% |
| CCc1ccc(NC(=O)C(C)OC(=O)/C=C/c2cccc([N+](=O)[O-])c2)cc1 (stereo not drawn) | 2.04% |

| SMILES | activation |
| --- | --- |
| CC(=O)OC(C)C[N+](C)(C)C (stereo not drawn) | 51% (active) |
| COc1cc(OC)c(C(=O)NC2CCCCCC2)cc1OC | 32.1% (active) |
| CCOC(=O)/C(=N\Nc1ccccc1Cl)N(C)C1CCS(=O)(=O)C1 (stereo not drawn) | -0.61% |
| CCCCC(=O)NNC(=S)NC(=O)C(c1ccccc1)c1ccccc1 | 84.8% (active) |
| COCCCNC(=O)CNC(=S)N(Cc1cc(OC)c(OC)c(OC)c1)C1CCCC1 | 0.25% |
| COCCN(Cc1nc(-c2ccc(C(F)(F)F)cc2)no1)C(C)C | 0.76% |
| Cc1nn(C)cc1N1C(=O)c2cccc3c(N)ccc(c23)C1=O | 23.7% (active) |
| CC(=O)c1c(C)[nH]c(=S)c(C#N)c1-c1ccc(F)cc1 | -0.66% |
| CCN(CC)c1ccc2cc(C(=O)O)c(=O)oc2c1 | 1.02% |
| CC(=O)Nc1ccc(CN2CCN(Cc3ccc(F)c(F)c3)C(CCO)C2)cc1 (stereo not drawn) | 2.06% |
| CC(C)(c1ccccc1)c1ccc(OCCN)cc1 | 2.87% |
| O=C(NCCc1c[nH]c2ccccc12)C(=O)NCC1CCCO1 (stereo not drawn) | 0.46% |
| Cc1ccc2[nH]cc(CCNC(=O)c3ccc([N+](=O)[O-])cc3)c2c1 | -0.48% |
| CCn1c(Cc2ccccc2)nnc1SCC(=O)Nc1ccccc1 | 0.58% |
| CSc1cccc(NC(=S)N(Cc2ccccc2)Cc2ccccn2)c1 | -0.2% |
| CCOC(=O)c1c(C)oc(C)c(C(=O)OCC)c1=O | 1.29% |
| O=C(NN=C1CCC(=NNC(=O)c2cccnc2)CC1)c1cccnc1 | 1.24% |
| CCOC(=O)CC1C(=O)NCCN1C(=O)COc1ccc(Br)cc1C (stereo not drawn) | -0.63% |
| CCc1nc2ccccc2c(C(=O)NCc2ccc(OC)cc2)c1C | -0.1% |
| O=C(NNC(=S)NCc1ccco1)C(c1ccccc1)c1ccccc1 | -0.07% |
| CCN1/C(=C\c2ccc3ccccc3[n+]2CC)Sc2cc(C)ccc21 | 38.4% (active) |
